One test relates to MCF7. Put plainly: Antiproliferative activity against human MCF7 cells after 48 hrs. The test is classed as functional, cell-based. The conditions noted are these: MCF7, 48 h. Put shortly: (§1)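 TCA fixation, sulforhodamine B stain, absorbance 585 nm minus day-of-treatment background plate; inhibition vs DMSO control; at least triplicate; IC50 accepted if within-experiment variability under 10%.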

In another test the test system is HT-29. Put plainly: Antiproliferative activity against human HT-29 cells after 48 hrs. The test is classed as functional, cell-based. The conditions noted are these: HT-29, 48 h. Put shortly:
as §1

The subject of the next test is M21. The experiment in a line: Antiproliferative activity against human M21 cells after 48 hrs. The conditions noted are these: M21, 48 h. The test is classed as functional, cell-based. Put shortly: as §1
The target in test [1] is Tubulin beta (Homo sapiens) (UniProt P68371+Q9H4B7+Q13509+P04350+Q3ZCM7+P07437+Q13885+Q9BVA1+Q9BUF5+A6NNZ2). Put plainly: inhibition of beta tubulin acylation in human M21 cells assessed as beta-tubulin band migration by Western blotting. It counts as cell-based. Put shortly: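 Floating plus adherent cells pooled, lysed in Laemmli buffer, 10% SDS-PAGE, nitrocellulose; blocked in TBS pH 7.4 with 5% milk/0.1% Tween 20, probed with monoclonal anti-β-tubulin 1:500 then peroxidase anti-mouse 1:2500.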

Each structure is given as a SMILES string. Activity calls are given as the source filed them. The rule behind the calls is not given here.

On to `COCCCCCc1cccc(NC(=O)CCCl)c1`, for which the IC50 in the test on MCF7, in the test on HT-29 and in the test with M21 was greater than 100 µM in each case.

In the case of `CC(C)(C)c1ccc(NC(=O)CCl)cc1`, the IC50 in the test with MCF7 is 5.4 µM; in the test with HT-29 it was 15 µM; with M21, 5.4 µM. In test [1], the outcome was inactive.

Regarding `CC(C)(C)c1ccc(CNC(=O)NCCCCl)cc1`, the IC50 in the test with MCF7 was determined as 17 µM; in the test on HT-29, 19 µM; in the test with M21, 11 µM.

As to `CCNC(=O)Nc1cccc(CCCCCO)c1`, the IC50 in the test with MCF7, in the test on HT-29 and with M21 was greater than 100 µM each time.

Take `C=CC(=O)Nc1cccc(CCCCC(C)=O)c1`: the concentration for half-maximal inhibition (IC50) is 99 µM in the test with MCF7, 29 µM in the test on HT-29 and 33 µM in the test with M21.

Turning to `CCNC(=O)NCc1ccc(C(C)(C)C)cc1`, the IC50 in the test on MCF7, with HT-29 and in the test with M21 was greater than 100 µM each time.

In the case of `O=C(CCl)NC(=O)Nc1ccc(I)cc1`, the IC50 was 4.9 µM in the test on MCF7, 11 µM in the test with HT-29 and 8.1 µM in the test on M21.

As to `CCCCCc1cccc(NC(=O)NC(=O)CCl)c1`, the figures for the IC50 in the test with MCF7, with HT-29 and with M21 were 8.3 µM, 8.4 µM and 3.5 µM, respectively. Further, the outcome in test [1] was inactive.

On to `O=C(NCCCCl)Nc1ccc(I)cc1`, for which the IC50 in the test with MCF7 was greater than 100 µM; with HT-29, 90 µM; in the test with M21, greater than 100 µM.

`COCCCCCc1cccc(NC(=O)CCl)c1`: the IC50 in the test with MCF7 turned out to be 12 µM; in the test on HT-29 it was 13 µM; with M21 it was 6.9 µM. Further, in test [1], the result was inactive.

Take `O=C(CCl)Nc1ccc(I)cc1`: the figures for the IC50 in the test on MCF7, in the test with HT-29 and in the test on M21 were 6.2 µM, 9.7 µM and 5.1 µM, respectively. For the same molecule, the outcome in test [1] was inactive.

Consider `COCCCCCc1cccc(NC(=O)NCCCCl)c1`, for which the IC50 is 50 µM in the test on MCF7, 56 µM with HT-29 and 51 µM in the test on M21.

Take `O=C(CCl)NC(=O)Nc1cccc(CCCCCO)c1`: the IC50 in the test on MCF7 turned out to be 5.7 µM; with HT-29 it was 10 µM; in the test on M21, 4.6 µM. Also, the result in test [1] was inactive.

Regarding `C=CC(=O)Nc1cccc(CCCCCOC)c1`, the IC50 in the test on MCF7 was greater than 100 µM; in the test on HT-29, 40 µM; with M21, 48 µM.

Turning to `COCCCCCc1cccc(NC(=O)CCCCl)c1`, the IC50 in the test with MCF7, in the test on HT-29 and in the test with M21 was greater than 100 µM throughout.

Take `CC(C)(C)c1ccc(CNC(=O)CCl)cc1`: the values for the IC50 in the test with MCF7, with HT-29 and with M21 were 23 µM, 18 µM and 16 µM, respectively. For the same molecule, in test [1], the result was inactive.

As to `O=C(CCCCl)Nc1ccc(I)cc1`, the IC50 in the test on MCF7, with HT-29 and in the test with M21 was greater than 100 µM in each case.

`C=CC(=O)Nc1cccc(CCCCCO)c1`: the figures for the IC50 in the test with MCF7, in the test on HT-29 and in the test on M21 were greater than 100 µM, greater than 100 µM and 98 µM, respectively.

For `CC(=O)CCCCc1cccc(NC(=O)CCCCl)c1`, the IC50 with MCF7, in the test on HT-29 and with M21 was greater than 100 µM in each case.

Turning to `CCNC(=O)Nc1ccc(I)cc1`, the IC50 in the test on MCF7, in the test with HT-29 and in the test with M21 was greater than 100 µM in each case.

For the molecule `C=CC(=O)Nc1ccc(I)cc1`, the IC50 was 17 µM with MCF7, 15 µM in the test with HT-29 and 11 µM in the test on M21. Besides, the result in test [1] was inactive.

Consider `CC(C)(C)c1ccc(CNC(=O)NC(=O)CCl)cc1`, for which the IC50 in the test with MCF7 came out at 2.8 µM; in the test with HT-29 it was 7.1 µM; in the test with M21 it was 2.4 µM. Further, the result in test [1] was inactive.

Turning to `COCCCCCc1cccc(NC(=O)NC(=O)CCl)c1`, the IC50 in the test on MCF7 worked out at 6.1 µM; in the test on HT-29 it was 10 µM; in the test on M21 it was 4.2 µM. Besides, in test [1], the outcome was inactive.

As to `CC(C)(C)c1ccc(CNC(=O)CCCCl)cc1`, the IC50 with MCF7 stood at 92 µM; with HT-29 it was 72 µM; in the test with M21, 69 µM.

On to `CCNC(=O)Nc1cccc(CCCCCOC)c1`, for which the IC50 in the test with MCF7, with HT-29 and with M21 was greater than 100 µM each time.

Regarding `CC(C)(C)c1ccc(NC(=O)CCCCl)cc1`, the IC50 in the test with MCF7, with HT-29 and with M21 was greater than 100 µM in each case.

`C=CC(=O)Nc1ccc(C(C)(C)C)cc1`: the IC50 in the test on MCF7 turned out to be 29 µM; with HT-29, 24 µM; with M21, 22 µM. In addition, the result in test [1] was inactive.

As to `CCCCCc1cccc(NC(=O)CCCCl)c1`, the IC50 in the test with MCF7, in the test on HT-29 and in the test on M21 was greater than 100 µM each time.

In the case of `O=C(CCCl)Nc1cccc(CCCCCO)c1`, the IC50 with MCF7, in the test on HT-29 and in the test on M21 was greater than 100 µM throughout.

Take `CCCCCc1cccc(NC(=O)NCC)c1`: the IC50 amounted to 67 µM in the test on MCF7, 16 µM with HT-29 and 36 µM with M21.

As to `CC(C)(C)c1ccc(CNC(=O)CCCl)cc1`, the IC50 in the test with MCF7 was 67 µM; in the test on HT-29, 87 µM; with M21 it was greater than 100 µM.

Take `CCNC(=O)Nc1cccc(CCCCC(C)=O)c1`: the IC50 in the test with MCF7 is greater than 100 µM; in the test on HT-29 it was 40 µM; with M21 it was greater than 100 µM.

As to `CC(C)(C)c1ccc(NC(=O)NC(=O)CCl)cc1`, the IC50 in the test on MCF7 came to 2 µM; in the test with HT-29, 6.5 µM; with M21, 1.4 µM.

On to `CC(C)(C)c1ccc(NC(=O)CCCl)cc1`, for which the IC50 in the test on MCF7 was 49 µM; in the test with HT-29 it was 88 µM; in the test with M21, 74 µM.

With `O=C(CCCl)Nc1ccc(I)cc1`, the figures for the IC50 in the test on MCF7, with HT-29 and in the test on M21 were 26 µM, 18 µM and 20 µM, respectively. Also, the outcome in test [1] was inactive.

Take `C=CC(=O)Nc1cccc(CCCCC)c1`: the IC50 came to 49 µM with MCF7, 31 µM in the test with HT-29 and 27 µM with M21.

On to `O=C(CCCCl)Nc1cccc(CCCCCO)c1`, for which the IC50 with MCF7, in the test on HT-29 and in the test with M21 was greater than 100 µM throughout.

On to `CC(C)(C)c1ccc(NC(=O)NCCCCl)cc1`, for which the values for the IC50 in the test on MCF7, in the test with HT-29 and with M21 were 49 µM, 28 µM and 35 µM, respectively.

As for `O=C(NCCCCl)Nc1cccc(CCCCCO)c1`, the IC50 in the test on MCF7 is greater than 100 µM; in the test on HT-29, 19 µM; in the test on M21, 35 µM.

As to `CCCCCc1cccc(NC(=O)NCCCCl)c1`, the figures for the IC50 in the test with MCF7, with HT-29 and in the test with M21 were 26 µM, 28 µM and 24 µM, respectively.

In the case of `CC(=O)CCCCc1cccc(NC(=O)CCCl)c1`, the IC50 with MCF7, with HT-29 and with M21 was greater than 100 µM in each case.

As to `CCCCCc1cccc(NC(=O)CCCl)c1`, the IC50 stood at 54 µM in the test with MCF7, 46 µM with HT-29 and 54 µM in the test on M21.

Take `CCCCCc1cccc(NC(=O)CCl)c1`: the values for the 50% inhibitory concentration (IC50) in the test on MCF7, in the test on HT-29 and with M21 were 5.7 µM, 12 µM and 1.4 µM, respectively. The outcome in test [1] was inactive.

In the case of `CC(=O)CCCCc1cccc(NC(=O)NCCCCl)c1`, the IC50 was found to be 71 µM with MCF7, 41 µM in the test with HT-29 and 36 µM with M21.

Consider `C=CC(=O)NCc1ccc(C(C)(C)C)cc1`, for which the 50% inhibitory concentration (IC50) with MCF7 is greater than 100 µM; in the test with HT-29 it was greater than 100 µM; in the test on M21, 72 µM.

The values above are taken from ChEMBL document CHEMBL1177866, “Synthesis, antiproliferative activity evaluation and structure-activity relationships of novel aromatic urea and amide analogues of N-phenyl-N'-(2-chloroethyl)ureas” (Eur J Med Chem, 2010).
